Measured values of several laboratories.
Each line is one published result; the experiments were not run side by side.
Target: Serine/threonine-protein kinase Nek1 (NEK1, Homo sapiens, UniProt Q96PY6)
Sequence (Q96PY6 1-1258, as in one of the studies): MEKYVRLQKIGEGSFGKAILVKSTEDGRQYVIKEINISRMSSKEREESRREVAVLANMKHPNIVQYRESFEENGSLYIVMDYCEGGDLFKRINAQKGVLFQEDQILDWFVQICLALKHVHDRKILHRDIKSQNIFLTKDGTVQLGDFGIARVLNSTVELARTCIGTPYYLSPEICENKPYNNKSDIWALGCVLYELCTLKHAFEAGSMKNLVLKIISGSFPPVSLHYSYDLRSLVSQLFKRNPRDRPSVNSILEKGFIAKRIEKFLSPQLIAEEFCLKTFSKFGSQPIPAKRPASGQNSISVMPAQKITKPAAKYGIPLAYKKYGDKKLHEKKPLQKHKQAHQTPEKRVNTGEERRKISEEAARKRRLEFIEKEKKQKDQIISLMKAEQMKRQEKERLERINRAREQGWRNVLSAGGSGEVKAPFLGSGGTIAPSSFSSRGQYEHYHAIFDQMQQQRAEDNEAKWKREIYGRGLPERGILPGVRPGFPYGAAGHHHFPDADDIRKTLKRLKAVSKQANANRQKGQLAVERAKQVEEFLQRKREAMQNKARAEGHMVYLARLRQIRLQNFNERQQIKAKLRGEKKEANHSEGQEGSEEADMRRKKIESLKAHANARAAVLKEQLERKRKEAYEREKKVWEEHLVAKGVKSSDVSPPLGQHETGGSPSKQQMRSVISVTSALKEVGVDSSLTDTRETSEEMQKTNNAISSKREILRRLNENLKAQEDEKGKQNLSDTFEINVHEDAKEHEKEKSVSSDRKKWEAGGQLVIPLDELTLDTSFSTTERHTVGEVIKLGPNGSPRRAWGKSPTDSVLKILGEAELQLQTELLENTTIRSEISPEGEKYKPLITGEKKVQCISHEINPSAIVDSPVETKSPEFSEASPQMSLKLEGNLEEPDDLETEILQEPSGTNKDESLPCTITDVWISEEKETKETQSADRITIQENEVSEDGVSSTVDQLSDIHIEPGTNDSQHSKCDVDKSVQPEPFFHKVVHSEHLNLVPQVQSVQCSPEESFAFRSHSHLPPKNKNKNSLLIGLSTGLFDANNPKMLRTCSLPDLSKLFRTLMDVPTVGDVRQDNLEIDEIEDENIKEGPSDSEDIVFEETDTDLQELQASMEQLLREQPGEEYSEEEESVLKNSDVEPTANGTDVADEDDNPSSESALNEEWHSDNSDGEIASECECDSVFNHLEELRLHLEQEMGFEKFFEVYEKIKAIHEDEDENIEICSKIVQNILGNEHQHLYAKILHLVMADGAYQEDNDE

CN(c1ccnc(CNc2nc(Nc3ccc4c(c3)CC(=O)N4)ncc2C(F)(F)F)n1)S(C)(=O)=O — remaining binding (cell-free assay, competition with immobilised ligand; 1 µM): 51%
C=CC(=O)N1CCC(C(=O)NCC(=O)N2CCN(c3nc(-c4cnc(N)nc4C(F)F)nc(N4CCOCC4)n3)CC2)CC1 — remaining binding (binding, competition with immobilised ligand; 1 µM): 96%
O=C(c1ccc(Nc2ncc(Cl)c(-c3cc4ccccc4s3)n2)cc1)N1CCC(N2CCCC2)CC1 — remaining binding (binding, competition with immobilised ligand; 1 µM): 27%
O=C(NS(=O)(=O)c1ccc(NCC2CCOCC2)c([N+](=O)[O-])c1)c1ccc(N2CCN(Cc3ccc(C(F)(F)F)cc3-c3ccc(Cl)cc3)CC2)cc1Oc1cnc2[nH]ccc2c1 — remaining binding (cell-free assay, competition with immobilised ligand; 1 µM): 99%
CN(C)c1ncc(F)c(-c2cnn3ncccc23)n1 — remaining binding (binding; 1 µM): 100%
CCC(=O)N[C@H]1CC[C@@H](C(=O)N(C)c2ccc(-c3nc4ccccc4o3)cc2)C1 — remaining binding (cell-free assay, competition with immobilised ligand; 1 µM): 100%
CN(C)c1nccc(-c2cnn3ncccc23)n1 — remaining binding (binding; 1 µM): 88%
O=C(c1ccc(Nc2ncc(Cl)c(-c3ccc(Cl)s3)n2)cc1)N1CCC(N2CCCC2)CC1 — remaining binding (binding, competition with immobilised ligand; 1 µM): 23%
CS(=O)(=O)NCC[C@H](NC(=O)c1cncc2c1cnn2-c1ccc(F)cc1)c1ccnc(S(C)(=O)=O)c1 — remaining binding (cell-free assay, competition with immobilised ligand; 1 µM): 45%
N[C@H]1CCN(c2nccc(-c3cnn4ncccc34)n2)C1 — remaining binding (binding; 1 µM): 97%
COc1cnc(Nc2cccc(S(N)(=O)=O)c2)nc1N1CCN(c2ccccc2)C(=O)C1 — remaining binding (binding, competition with immobilised ligand; 1 µM): 100%
CN(c1nccc(-c2cnn3ncccc23)n1)C1CC1 — remaining binding (binding; 1 µM): 100%
O=C(NCCCN1CCOCC1)c1ccc(Nc2nccc(-c3cc4ccccc4s3)n2)cc1 — remaining binding (binding, competition with immobilised ligand; 1 µM): 72%
Nc1cnc(N2CCc3cc(S(=O)(=O)Nc4c(F)cc(Cl)cc4F)cc(N4CCCC4=O)c32)nc1 — remaining binding (binding, competition with immobilised ligand; 1 µM): 46%
O=C(Nc1c[nH]nc1C(=O)NC1CCNCC1)c1cc(F)cc(F)c1 — remaining binding (binding, competition with immobilised ligand; 1 µM): 100%
C[C@@H](c1ccc(-n2cnc3c(N)ncnc32)cc1)N1CCc2nn(C)c(Cc3ccccc3)c2C1=O — remaining binding (binding, competition with immobilised ligand; 0.1 µM): 87%
CN(C)c1nccc(-c2cnc3ncccn23)n1 — remaining binding (binding; 1 µM): 100%
O=C(O)c1cc(-c2ccc(C3CCNCC3)cc2)c2ccc(-c3ccc(C(F)(F)F)cc3)cc2c1 — remaining binding (cell-free assay, competition with immobilised ligand; 1 µM): 100%
C[C@H]1CCN(c2nccc(-c3cnn4ncccc34)n2)C1 — remaining binding (binding; 1 µM): 100%
CCN1CCN(Cc2ccc(C(=O)Nc3ccc(C)c(Oc4ccc5c(c4)CC(=O)N5)c3)cc2C(F)(F)F)CC1 — remaining binding (binding, competition with immobilised ligand; 1 µM): 100%
NS(=O)(=O)c1cc(NC(=O)C2(c3ccccc3Cl)CC2)ccc1Oc1cccc(Cl)c1 — remaining binding (cell-free assay, competition with immobilised ligand; 1 µM): 100%
CC1CCCN1c1nccc(-c2cnn3ncccc23)n1 (stereo not shown) — remaining binding (binding; 1 µM): 100%
